Reference: ChEMBL document CHEMBL3826910, “Discovery of 3-(5'-Substituted)-Benzimidazole-5-(1-(3,5-dichloropyridin-4-yl)ethoxy)-1H-indazoles as Potent Fibroblast Growth Factor Receptor Inhibitors: Design, Synthesis, and Biological Evaluation” (J Med Chem, 2016)
Activity calls are given as the source filed them. The rule behind the calls is not given here.

Columns and labels:
[1] = AUC (0 to infinity) in Sprague-Dawley rat at 1 mg/kg, iv; format: ADME, organism-based; parameters: dose 1 mg/kg, time infinity, route intravenous; details: in vivo
NCI-H1581 [2] = experiment: Antitumor activity against FGFR1-amplified human NCI-H1581 cells xenografted in nude mouse assessed as tumor growth inhibition at 2 mg/kg, po qd administered for 21 days measured on day 21 post last dose relative to vehicle-treated control; format: functional; details: 504 h, read-out: TGI
Procedure, shortened: (§1)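 Female nude mice (4–6 weeks) housed under SPF conditions. NCI-H1581 tumours were first grown from 5 × 10^6 cells s.c., and 1.5 mm3 fragments were then transplanted s.c. into the right flank. At 115 mm3, mice were randomized and given vehicle or compound orally once daily for 21 days (2 or 10 mg/kg). Tumours were measured by caliper twice weekly, with TV = length × width²/2.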

Bcr/Abl fusion protein = Bcr/Abl fusion protein (Homo sapiens, UniProt P00519); experiment: Inhibition of recombinant human Bcr-Abl using poly (Glu, Tyr) 4:1 as substrate after 60 mins by ELISA; format: protein assay
Procedure, shortened: (§2)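 Purified recombinant kinases tested by ELISA on plates pre-coated with 20 µg/mL poly(Glu,Tyr) 4:1. Reaction run 60 min at 37 °C. Read-out: PY99 anti-phosphotyrosine antibody, HRP anti-mouse IgG and o-phenylenediamine/H2O2, with A490 measured. IC50 from inhibition curves, two independent experiments.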

Ephrin type-A receptor 2 = Ephrin type-A receptor 2 (Homo sapiens, UniProt P29317); experiment: Inhibition of recombinant human EPHA2 using poly (Glu, Tyr) 4:1 as substrate after 60 mins by ELISA; procedure, shortened: as §2
[3] = target: T1, Fibroblast growth factor receptor 1 (Homo sapiens, UniProt P11362); experiment: Inhibition of recombinant human FGFR1 using poly (Glu, Tyr) 4:1 as substrate after 60 mins by ELISA
cells [4] = details: Homo sapiens, RT-112, 72 h
[5] = target: Epidermal growth factor receptor (Homo sapiens, UniProt P00533); experiment: Inhibition of recombinant human EGFR using poly (Glu, Tyr) 4:1 as substrate after 60 mins by ELISA; procedure, shortened: as §2
Sequence of Epidermal growth factor receptor (P00533 whole entry): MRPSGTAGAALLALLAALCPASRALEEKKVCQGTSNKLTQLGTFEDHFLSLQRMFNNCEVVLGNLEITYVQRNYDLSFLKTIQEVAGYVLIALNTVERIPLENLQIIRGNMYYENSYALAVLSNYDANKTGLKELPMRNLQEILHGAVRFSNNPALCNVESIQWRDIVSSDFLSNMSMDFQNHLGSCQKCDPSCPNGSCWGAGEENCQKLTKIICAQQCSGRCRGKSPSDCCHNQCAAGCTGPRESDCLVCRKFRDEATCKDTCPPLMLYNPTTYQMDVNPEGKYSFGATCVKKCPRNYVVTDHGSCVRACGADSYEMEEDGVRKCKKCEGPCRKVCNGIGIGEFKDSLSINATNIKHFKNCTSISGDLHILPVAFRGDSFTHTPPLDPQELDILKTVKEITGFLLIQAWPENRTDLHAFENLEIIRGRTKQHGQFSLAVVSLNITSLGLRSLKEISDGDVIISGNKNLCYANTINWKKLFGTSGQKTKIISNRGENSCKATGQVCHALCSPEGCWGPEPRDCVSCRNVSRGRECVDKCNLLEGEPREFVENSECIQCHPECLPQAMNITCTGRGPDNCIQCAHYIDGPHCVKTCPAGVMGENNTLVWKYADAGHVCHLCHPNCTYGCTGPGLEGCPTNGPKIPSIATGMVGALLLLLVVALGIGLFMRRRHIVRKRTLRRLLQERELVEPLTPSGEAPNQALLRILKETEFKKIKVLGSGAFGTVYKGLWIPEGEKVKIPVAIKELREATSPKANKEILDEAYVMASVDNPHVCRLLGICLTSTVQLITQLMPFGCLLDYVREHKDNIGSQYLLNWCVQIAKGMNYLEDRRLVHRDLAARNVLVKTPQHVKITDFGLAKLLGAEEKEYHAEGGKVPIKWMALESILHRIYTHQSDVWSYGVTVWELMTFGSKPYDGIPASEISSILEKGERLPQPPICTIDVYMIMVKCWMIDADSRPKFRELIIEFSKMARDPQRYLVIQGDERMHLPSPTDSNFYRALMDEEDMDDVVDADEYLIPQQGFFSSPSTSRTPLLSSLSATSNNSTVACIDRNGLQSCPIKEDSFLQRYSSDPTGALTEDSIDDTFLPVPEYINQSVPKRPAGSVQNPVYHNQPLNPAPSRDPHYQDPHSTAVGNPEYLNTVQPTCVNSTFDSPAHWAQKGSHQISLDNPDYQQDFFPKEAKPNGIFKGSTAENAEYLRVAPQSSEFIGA

[6] = Clearance in Sprague-Dawley rat at 1 mg/kg, iv; format: ADME, organism-based; details: in vivo
[7] = target: Receptor tyrosine-protein kinase erbB-2 (Homo sapiens, UniProt P04626); experiment: Inhibition of recombinant human ErbB2 using poly (Glu, Tyr) 4:1 as substrate after 60 mins by ELISA; procedure, shortened: as §2
cells [8] = details: Homo sapiens, KG-1, 72 h
[9] = target: Fibroblast growth factor receptor 4 (Homo sapiens, UniProt P22455); experiment: Inhibition of recombinant human FGFR4 using poly (Glu, Tyr) 4:1 as substrate after 60 mins by ELISA; procedure, shortened: as §2
[10] = target: T1, Fibroblast growth factor receptor 1; experiment: Inhibition of FGFR1 in human KG1 cells assessed as reduction of PLCgamma phosphorylation at 0.1 to 10 nM after 2 hrs by Western blot method; format: cell-based; details: KG-1
Procedure, shortened: (§3)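 KG-1 cells treated at indicated concentrations for 2 h, then lysed in 1× SDS sample buffer. Lysates run on 10% SDS-PAGE, transferred to nitrocellulose, and probed for phospho-FGFR, PLCγ and Erk. Detection by enhanced chemiluminescence.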
Target sequence in this assay (P11362 22-822 limits assumed): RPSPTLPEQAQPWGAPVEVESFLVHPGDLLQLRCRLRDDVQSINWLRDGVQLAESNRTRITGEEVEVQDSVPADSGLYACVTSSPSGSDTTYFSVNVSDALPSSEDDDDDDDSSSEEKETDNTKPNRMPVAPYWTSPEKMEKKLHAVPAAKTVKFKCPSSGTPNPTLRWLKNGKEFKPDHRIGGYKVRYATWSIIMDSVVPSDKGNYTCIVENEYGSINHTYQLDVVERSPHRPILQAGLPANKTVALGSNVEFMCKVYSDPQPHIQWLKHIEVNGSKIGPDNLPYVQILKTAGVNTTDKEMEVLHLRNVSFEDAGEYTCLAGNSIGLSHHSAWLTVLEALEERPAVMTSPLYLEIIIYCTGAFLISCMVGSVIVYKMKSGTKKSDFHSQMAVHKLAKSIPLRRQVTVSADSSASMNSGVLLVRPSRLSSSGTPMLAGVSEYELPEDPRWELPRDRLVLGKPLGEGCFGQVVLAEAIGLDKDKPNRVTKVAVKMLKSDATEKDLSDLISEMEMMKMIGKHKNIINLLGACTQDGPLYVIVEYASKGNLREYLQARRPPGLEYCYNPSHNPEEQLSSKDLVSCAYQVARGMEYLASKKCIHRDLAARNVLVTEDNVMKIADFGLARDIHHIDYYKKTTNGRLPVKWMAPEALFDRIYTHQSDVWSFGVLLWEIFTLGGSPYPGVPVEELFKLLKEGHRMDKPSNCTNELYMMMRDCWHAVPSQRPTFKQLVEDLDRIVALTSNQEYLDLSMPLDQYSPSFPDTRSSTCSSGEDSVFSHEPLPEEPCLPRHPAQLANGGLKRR

[11] = target: Platelet-derived growth factor receptor alpha (Homo sapiens, UniProt P16234); experiment: Inhibition of recombinant human PDGFRalpha using poly (Glu, Tyr) 4:1 as substrate after 60 mins by ELISA; procedure, shortened: as §2
Sequence of Platelet-derived growth factor receptor alpha (P16234 whole entry): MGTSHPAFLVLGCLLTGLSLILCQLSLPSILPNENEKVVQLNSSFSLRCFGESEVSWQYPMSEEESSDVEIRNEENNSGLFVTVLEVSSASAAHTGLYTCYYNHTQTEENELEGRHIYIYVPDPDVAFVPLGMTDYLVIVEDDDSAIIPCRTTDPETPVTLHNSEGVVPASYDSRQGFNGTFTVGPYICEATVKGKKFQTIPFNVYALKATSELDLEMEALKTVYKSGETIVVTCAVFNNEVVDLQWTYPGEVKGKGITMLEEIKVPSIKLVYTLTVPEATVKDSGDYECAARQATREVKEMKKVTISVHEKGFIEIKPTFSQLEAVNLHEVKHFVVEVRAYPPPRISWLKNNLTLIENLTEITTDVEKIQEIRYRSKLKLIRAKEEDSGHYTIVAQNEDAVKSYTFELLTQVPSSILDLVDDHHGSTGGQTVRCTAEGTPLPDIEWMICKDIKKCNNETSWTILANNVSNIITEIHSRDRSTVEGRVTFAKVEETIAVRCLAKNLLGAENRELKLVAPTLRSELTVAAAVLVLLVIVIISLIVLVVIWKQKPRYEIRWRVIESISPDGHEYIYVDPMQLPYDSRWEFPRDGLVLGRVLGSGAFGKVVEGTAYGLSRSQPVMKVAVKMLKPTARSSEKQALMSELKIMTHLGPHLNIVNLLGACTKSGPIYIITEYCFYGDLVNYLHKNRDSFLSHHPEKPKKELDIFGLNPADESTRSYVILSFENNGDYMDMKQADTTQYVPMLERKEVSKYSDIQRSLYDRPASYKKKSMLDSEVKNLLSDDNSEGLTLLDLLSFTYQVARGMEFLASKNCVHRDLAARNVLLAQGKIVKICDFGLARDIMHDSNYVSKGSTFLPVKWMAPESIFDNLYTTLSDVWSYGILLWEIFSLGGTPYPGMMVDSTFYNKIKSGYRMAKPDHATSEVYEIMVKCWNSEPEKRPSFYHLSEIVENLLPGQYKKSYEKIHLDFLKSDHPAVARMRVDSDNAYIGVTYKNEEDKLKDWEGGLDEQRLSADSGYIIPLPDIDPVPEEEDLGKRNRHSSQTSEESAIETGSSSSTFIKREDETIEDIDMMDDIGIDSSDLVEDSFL

NCI-H1581 [12] = experiment: Antitumor activity against human NCI-H1581 cells xenografted in po dosed nude mouse assessed as tumor growth inhibition administered as qd for 21 days measured on day 21 post last dose; format: functional, organism-based; procedure, shortened: as §1
[13] = target: Fibroblast growth factor receptor 3 (Homo sapiens, UniProt P22607); experiment: Inhibition of recombinant human FGFR3 using poly (Glu, Tyr) 4:1 as substrate after 60 mins by ELISA; procedure, shortened: as §2
Sequence of Fibroblast growth factor receptor 3 (P22607 whole entry): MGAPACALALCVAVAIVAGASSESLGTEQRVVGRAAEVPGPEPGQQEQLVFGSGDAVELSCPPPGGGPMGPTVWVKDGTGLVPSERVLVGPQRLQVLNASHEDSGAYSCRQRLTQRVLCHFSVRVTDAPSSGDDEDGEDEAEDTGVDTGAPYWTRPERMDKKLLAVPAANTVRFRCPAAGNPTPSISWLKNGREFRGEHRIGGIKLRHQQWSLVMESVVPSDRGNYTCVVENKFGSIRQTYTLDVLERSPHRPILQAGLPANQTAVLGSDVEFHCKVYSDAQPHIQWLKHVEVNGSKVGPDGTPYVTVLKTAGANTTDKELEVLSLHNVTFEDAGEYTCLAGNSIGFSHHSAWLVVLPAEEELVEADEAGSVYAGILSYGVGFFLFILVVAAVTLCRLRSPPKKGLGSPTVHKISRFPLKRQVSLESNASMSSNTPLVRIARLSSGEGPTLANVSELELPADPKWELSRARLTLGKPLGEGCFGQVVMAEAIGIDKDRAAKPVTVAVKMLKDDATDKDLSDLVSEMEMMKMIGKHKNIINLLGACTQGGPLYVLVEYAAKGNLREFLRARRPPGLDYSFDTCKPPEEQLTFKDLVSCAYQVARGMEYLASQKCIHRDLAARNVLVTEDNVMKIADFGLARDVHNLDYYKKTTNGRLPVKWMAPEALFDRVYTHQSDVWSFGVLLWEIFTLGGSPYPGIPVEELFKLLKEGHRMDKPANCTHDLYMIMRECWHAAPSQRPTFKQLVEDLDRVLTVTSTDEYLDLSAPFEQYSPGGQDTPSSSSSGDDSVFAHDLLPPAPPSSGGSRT

[14] = target: T2, Fibroblast growth factor receptor 2 (Homo sapiens, UniProt P21802); experiment: Inhibition of recombinant human FGFR2 using poly (Glu, Tyr) 4:1 as substrate after 60 mins by ELISA; procedure, shortened: as §2
Target sequence in this assay (P21802 whole entry): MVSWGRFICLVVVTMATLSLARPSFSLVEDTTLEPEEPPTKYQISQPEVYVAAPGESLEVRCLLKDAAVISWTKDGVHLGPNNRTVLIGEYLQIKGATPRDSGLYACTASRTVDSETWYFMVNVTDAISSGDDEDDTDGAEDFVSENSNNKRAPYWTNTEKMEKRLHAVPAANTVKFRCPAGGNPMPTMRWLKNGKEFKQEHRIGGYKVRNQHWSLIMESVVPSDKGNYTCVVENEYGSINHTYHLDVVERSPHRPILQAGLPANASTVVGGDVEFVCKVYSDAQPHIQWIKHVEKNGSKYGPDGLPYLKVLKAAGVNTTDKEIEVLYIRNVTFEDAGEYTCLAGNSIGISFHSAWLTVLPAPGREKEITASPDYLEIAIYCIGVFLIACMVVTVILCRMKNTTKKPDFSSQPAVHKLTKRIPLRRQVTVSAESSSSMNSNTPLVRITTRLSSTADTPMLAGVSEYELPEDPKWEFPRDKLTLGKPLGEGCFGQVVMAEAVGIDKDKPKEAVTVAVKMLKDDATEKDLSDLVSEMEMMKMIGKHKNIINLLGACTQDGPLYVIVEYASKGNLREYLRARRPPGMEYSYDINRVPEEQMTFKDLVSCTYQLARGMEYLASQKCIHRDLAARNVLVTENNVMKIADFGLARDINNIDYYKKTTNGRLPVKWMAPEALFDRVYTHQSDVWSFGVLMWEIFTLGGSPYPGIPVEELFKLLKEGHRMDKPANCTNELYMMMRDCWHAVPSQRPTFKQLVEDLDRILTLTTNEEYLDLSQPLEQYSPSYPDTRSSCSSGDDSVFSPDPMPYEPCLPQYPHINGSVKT

[15] = Cmax in Sprague-Dawley rat at 1 mg/kg, iv; format: ADME, organism-based; parameters: dose 1 mg/kg, route intravenous; details: in vivo
cells [16] = details: Homo sapiens, SNU-16, 72 h
[17] = target: Platelet-derived growth factor receptor beta (Homo sapiens, UniProt P09619); experiment: Inhibition of recombinant human PDGFRbeta using poly (Glu, Tyr) 4:1 as substrate after 60 mins by ELISA; procedure, shortened: as §2
[18] = target: T1, Fibroblast growth factor receptor 1; experiment: Inhibition of FGFR1 phosphorylation in human KG1 cells after 2 hrs by Western blot method; format: cell-based; details: KG-1; procedure, shortened: as §3
Target sequence in this assay (P11362 22-822 limits assumed): as the sequence (P11362 22-822 limits assumed) above

Mus musculus = experiment: Toxicity in nude mouse xenografted with human NCI-H1581 cells assessed as body weight loss at 2 to 10 mg/kg, po qd administered for 21 days measured during compound dosing; format: organism-based; details: in vivo, 504 h; procedure, shortened: as §1
[19] = Volume of distribution at steady state in Sprague-Dawley rat at 1 mg/kg, iv; format: ADME, organism-based; details: in vivo, read-out: Vdss
[20] = target: T2, Fibroblast growth factor receptor 2; experiment: Inhibition of FGFR2 in human SNU15 cells assessed as reduction of ERK phosphorylation at 0.1 to 10 nM after 2 hrs by Western blot method; format: cell-based

AUC(0-inf) [1]: 485 ng·h/mL
IC50 (Bcr/Abl fusion protein): > 100 nM
IC50 (Ephrin type-A receptor 2): > 100 nM
IC50 [3]: 0.9 nM
IC50 (cells [4]): < 0.1 nM
IC50 [5]: > 1000 nM
clearance [6]: 33.3 mL/min/kg
IC50 [7]: > 1000 nM
IC50 (cells [8]): < 0.1 nM
IC50 [9]: 6.1 nM
inhibition [10]: Active
IC50 [11]: 782 nM
IC50 [13]: 2 nM
IC50 [14]: 2 nM
Cmax [15]: 300 ng/mL
IC50 (cells [16]): < 0.1 nM
IC50 [17]: > 1000 nM
inhibition [18]: Dose-dependent effect
Vd [19]: 5.8 L/kg
inhibition [20]: Active
Compound: C[C@@H](Oc1ccc2[nH]nc(-c3nc4cc(N5CCN(C)CC5)ccc4[nH]3)c2c1)c1c(Cl)cncc1Cl
inhibition in vivo at 2 mg/kg (NCI-H1581 [2]): 44.5%
TGI (NCI-H1581 [12]): Dose-dependent effect
Activity (Mus musculus): Non-toxic
